pIC50: −log10 of the molar value.
What was measured:
[1] = system: Plasmodium falciparum; assay: Antiplasmodial activity against ring stage of CQ-resistant Plasmodium falciparum W2 after 48 hrs by flow cytometric analysis; format: functional, organism-based; details: W2, 48 h
[2] = system: Plasmodium berghei; assay: Antiplasmodial activity against liver stage of Plasmodium berghei expressing GFP-Luc infected in HuH7 cells incubated at 1 hr prior to infection followed by compound replenisment at 24 hrs post-infection measured after 48 hrs by Alamar blue assay; format: functional, organism-based; details: Huh-7, in the assay text read “luciferase bioluminescence assay” for “Alamar blue assay”
How it was run: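 Huh7 human hepatoma cells infected with firefly luciferase-expressing P. berghei sporozoites in the presence of compound. Liver-stage infection load read as bioluminescence of cell lysates 48 h after infection. Primaquine included as the liver-stage reference.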

[3] = system: Plasmodium berghei; assay: Ratio of primaquine IC50 to compound IC50 for liver stage of Plasmodium berghei; format: functional
[4] = system: Huh-7; assay: Cytotoxicity against human HuH7 cells up to 5 uM after 48 hrs by cell confluence analysis; format: cell-based; details: huh-7, 48 h

Row | Structure (SMILES) | pIC50 [1] | pIC50 [2] | Ratio IC50 [3] | Activity [4]
1 | O=C(/C=C/c1ccccc1)NCCCCNc1c2ccccc2nc2ccccc12 | 6.05 |  |  | 
2 | Cc1ccc(/C=C/C(=O)NCCCCNc2c3ccccc3nc3ccccc23)cc1 | 6.65 |  |  | 
3 | CC(C)c1ccc(/C=C/C(=O)NCCCCNc2c3ccccc3nc3ccccc23)cc1 | 6.90 |  |  | 
4 | COc1ccc(/C=C/C(=O)NCCCCNc2c3ccccc3nc3ccccc23)cc1 | 6.86 | 5.49 | 3 | Non-toxic
5 | O=C(/C=C/c1cccc(F)c1)NCCCCNc1c2ccccc2nc2ccccc12 | 6.46 |  |  | 
6 | O=C(/C=C/c1ccc(F)cc1)NCCCCNc1c2ccccc2nc2ccccc12 | 6.84 |  |  | Non-toxic
7 | O=C(/C=C/c1cccc([N+](=O)[O-])c1)NCCCCNc1c2ccccc2nc2ccccc12 | 6.85 |  |  | 
8 | CCN(CC)CCCC(C)Nc1ccnc2cc(Cl)ccc12 (stereo not drawn) [CHLOROQUINE] |  | < 4.82 |  | 
9 | COc1cc(NC(C)CCCN)c2ncccc2c1 (stereo not drawn) [PRIMAQUINE] |  | 5.10 |  | 
